What was measured:
Homo sapiens [1] = assay: fT>MIC in cystic fibrosis patient at 6 gram/70kg, iv administered as 1 mg/l infusion every 8 hrs; assay type: functional
How it was run: (§1)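 Monte Carlo simulation from the population PK model, using allometric scaling by fat-free mass. All regimens gave 6 g per 70 kg WT daily, as 30-min infusions q8h or q6h, prolonged 4–5-h infusions, or continuous infusion. Protein binding was assumed to be 11%, so only the non-protein-bound fraction counts. The PK-PD breakpoint was the MIC with target-attainment probability ≥90%.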

[2] = Total clearance in cystic fibrosis patient; assay type: ADME, organism-based; conditions: human, in vivo
Homo sapiens [3] = assay: fT>MIC in healthy human subjects at 6 gram/70kg, iv administered as 12 mg/l infusion every 6 hrs; assay type: functional; how it was run: as §1
[4] = Total clearance in healthy human subjects at 2 gram, iv administered in 5 mins infusion; assay type: ADME, organism-based; conditions: in vivo
How it was run: (§2)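 Single-dose, single-centre, open, parallel-group trial in CF patients (n = 8) and healthy volunteers (n = 7). Each subject received 2 g ceftazidime by 5-min IV infusion; three CF patients received 1.5, 1 or 3 g instead. Venous plasma was sampled from 0 min to 12 h after the end of infusion. Drug was read at 275 nm (linear 0.6–200 mg/liter). Noncompartmental parameters were not body-size scaled.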

[5] = Total clearance in healthy human subjects at […], iv administered 20 mins infusion; assay type: ADME, organism-based; conditions: in vivo
Homo sapiens [6] = assay: fT>MIC in cystic fibrosis patient at 6 gram/70kg, iv administered as 6 mg/l infusion every 6 hrs; assay type: functional; how it was run: as §1
[7] = Volume of distribution at steady state in cystic fibrosis patient at 2 gram, iv administered in 5 mins infusion; assay type: ADME, organism-based; conditions: human, in vivo, read-out: Vdss; how it was run: as §2
[8] = Terminal half life in healthy human subjects at […], iv administered 20 mins infusion; assay type: ADME, organism-based; conditions: in vivo, read-out: beta t1/2 (converted)
Homo sapiens [9] = assay: fT>MIC in healthy human subjects at 6 gram/70kg, iv administered as 8 mg/l infusion every 8 hrs; assay type: functional; how it was run: as §1
[10] = Terminal half life in cystic fibrosis patient at […], iv administered 20 mins infusion; assay type: ADME, organism-based; conditions: human, in vivo, read-out: beta t1/2 (converted)
[11] = Cmax in healthy human subjects at 2 gram, iv administered in 5 mins infusion; assay type: ADME, organism-based; parameters: route intravenous; conditions: in vivo; how it was run: as §2
[12] = Mean residence time in cystic fibrosis patient at 2 gram, iv administered in 5 mins infusion; assay type: ADME, organism-based; conditions: human, in vivo; how it was run: as §2
[13] = Cmax in cystic fibrosis patient at 2 gram, iv administered in 5 mins infusion; assay type: ADME, organism-based; parameters: route intravenous; conditions: human, in vivo; how it was run: as §2
Homo sapiens [14] = assay: Volume of distribution at steady state in healthy human subjects at 2 gram, iv administered in 5 mins infusion; assay type: ADME, organism-based; conditions: in vivo; how it was run: as §2
Homo sapiens [15] = assay: fT>MIC in healthy human subjects at 6 gram/70kg, iv administered as 4 mg/l infusion every 6 hrs; assay type: functional; how it was run: as §1
[16] = Total clearance in cystic fibrosis patient at […], iv administered 20 mins infusion; assay type: ADME, organism-based; conditions: human, in vivo
[17] = Renal clearance in cystic fibrosis patient; assay type: ADME, organism-based, Kidney; conditions: human, in vivo; read-out: CL_renal
Homo sapiens [18] = assay: fT>MIC in healthy human subjects at 6 gram/70kg, iv administered as 3 mg/l infusion every 8 hrs; assay type: functional; how it was run: as §1
Homo sapiens [19] = assay: fT>MIC in cystic fibrosis patient at 6 gram/70kg, iv administered as 6 mg/l infusion
[20] = Renal clearance in healthy human subjects; assay type: ADME, organism-based, Kidney; conditions: in vivo, read-out: CL_renal
[21] = Terminal half life in cystic fibrosis patient at 2 gram, iv administered in 5 mins infusion; assay type: ADME, organism-based; conditions: human, in vivo, read-out: beta t1/2 (converted); how it was run: as §2
Homo sapiens [22] = assay: fT>MIC in cystic fibrosis patient at 6 gram/70kg, iv administered as 2 mg/l infusion every 6 hrs; assay type: functional; how it was run: as §1
[23] = Terminal half life in healthy human subjects at 2 gram, iv administered in 5 mins infusion; assay type: ADME, organism-based; conditions: in vivo, read-out: beta t1/2 (converted); how it was run: as §2
[24] = Mean residence time in healthy human subjects at 2 gram, iv administered in 5 mins infusion; assay type: ADME, organism-based; conditions: in vivo; how it was run: as §2
[25] = Total clearance in cystic fibrosis patient at 2 gram, iv administered in 5 mins infusion; assay type: ADME, organism-based; conditions: human, in vivo; how it was run: as §2
[26] = Total clearance in juveline to adult cystic fibrosis patient; assay type: ADME, organism-based; conditions: human, in vivo

For `CC(C)(O/N=C(\C(=O)N[C@@H]1C(=O)N2C(C(=O)[O-])=C(C[n+]3ccccc3)CS[C@H]12)c1csc(N)n1)C(=O)O` [CEFTAZIDIME], the “fT>MIC” value (Homo sapiens [1]) was “>=65%”, the clearance [2] was 127 mL/min and the “fT>MIC” value (Homo sapiens [3]) was “>=40%”. The clearance [4] was 110 mL/min, the clearance [5] was 101 mL/min and the “fT>MIC” value (Homo sapiens [6]) was “>=40%”. For the same molecule, the Vd [7] was 9.14 L, the half-life [8] was 1.76 h and the “fT>MIC” value (Homo sapiens [9]) was “>=40%”. The half-life [10] was 1.5 h, the Cmax [11] was 210 µg/mL and the MRT [12] was 1.54 h. The Cmax [13] was 445 µg/mL, the Vdss (Homo sapiens [14]) was 14.3 L and the “fT>MIC” value (Homo sapiens [15]) was “>=65%”. The clearance [16] was 142 mL/min, the CL renal [17] was 125 mL/min and the “fT>MIC” value (Homo sapiens [18]) was “>=65%”. The “fT>MIC” value (Homo sapiens [19]) was “>=40%”, the CL renal [20] was 100 mL/min and the half-life [21] was 1.48 h. For the same molecule, the “fT>MIC” value (Homo sapiens [22]) was “>=65%”, the half-life [23] was 1.94 h and the MRT [24] was 2.1 h. It also gave a clearance [25] of 89.5 mL/min and a clearance [26] of 133 mL/min.

— ChEMBL document CHEMBL1240401, “Population pharmacokinetic comparison and pharmacodynamic breakpoints of ceftazidime in cystic fibrosis patients and healthy volunteers” (Antimicrob Agents Chemother, 2010)
